Source: the M2OR odorant receptor database

Tests used:
Conditions in all cases: stereoisomer not certain
OR10H4 (Homo sapiens) = target: T1, OR10H4 (Homo sapiens) (UniProt Q8NGA5)
T1 sequence (whole entry): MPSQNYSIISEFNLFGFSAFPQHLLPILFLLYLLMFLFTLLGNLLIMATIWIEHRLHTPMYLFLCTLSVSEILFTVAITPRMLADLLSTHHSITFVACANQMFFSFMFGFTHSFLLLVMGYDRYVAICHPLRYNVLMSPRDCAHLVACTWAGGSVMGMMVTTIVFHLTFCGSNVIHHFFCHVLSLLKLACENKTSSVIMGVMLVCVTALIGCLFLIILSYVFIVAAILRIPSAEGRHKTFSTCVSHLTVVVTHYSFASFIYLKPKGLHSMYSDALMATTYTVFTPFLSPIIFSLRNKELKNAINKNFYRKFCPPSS
In short: (§1)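 Transient luciferase assays in mammalian cell lines were common, though methods varied by source. The values come from published papers and their supplementary material, with extra details from the original authors when needed. Responsive refers to a measured signal the original authors judged statistically different from baseline, and non-responsive (inactive) to the remainder.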

OR10H5 (Homo sapiens) = target: T2, OR10H5 (Homo sapiens) (UniProt Q8NGA6)
T2 sequence (whole entry): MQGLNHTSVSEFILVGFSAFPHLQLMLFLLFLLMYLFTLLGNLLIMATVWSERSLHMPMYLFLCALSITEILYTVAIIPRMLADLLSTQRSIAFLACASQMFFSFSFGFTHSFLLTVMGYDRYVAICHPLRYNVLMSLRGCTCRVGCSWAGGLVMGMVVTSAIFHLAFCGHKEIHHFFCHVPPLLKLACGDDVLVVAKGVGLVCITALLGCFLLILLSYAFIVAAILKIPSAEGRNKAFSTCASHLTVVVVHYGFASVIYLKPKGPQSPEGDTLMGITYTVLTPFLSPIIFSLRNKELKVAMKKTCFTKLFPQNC
In short: as §1

OR10J1 (Homo sapiens) = target: T3, OR10J1 (Homo sapiens) (UniProt P30954)
T3 sequence (whole entry): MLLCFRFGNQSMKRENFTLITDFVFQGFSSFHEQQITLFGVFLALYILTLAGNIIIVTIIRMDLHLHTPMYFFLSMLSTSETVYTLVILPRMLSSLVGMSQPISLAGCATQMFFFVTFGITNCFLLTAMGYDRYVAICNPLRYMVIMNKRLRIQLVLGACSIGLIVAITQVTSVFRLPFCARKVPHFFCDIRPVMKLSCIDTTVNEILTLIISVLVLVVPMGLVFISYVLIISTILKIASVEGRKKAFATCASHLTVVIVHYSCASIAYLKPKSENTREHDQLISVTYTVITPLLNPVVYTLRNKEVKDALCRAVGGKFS
In short: as §1

OR10J3 (Homo sapiens) = target: T4, OR10J3 (Homo sapiens) (UniProt Q5JRS4)
T4 sequence (whole entry): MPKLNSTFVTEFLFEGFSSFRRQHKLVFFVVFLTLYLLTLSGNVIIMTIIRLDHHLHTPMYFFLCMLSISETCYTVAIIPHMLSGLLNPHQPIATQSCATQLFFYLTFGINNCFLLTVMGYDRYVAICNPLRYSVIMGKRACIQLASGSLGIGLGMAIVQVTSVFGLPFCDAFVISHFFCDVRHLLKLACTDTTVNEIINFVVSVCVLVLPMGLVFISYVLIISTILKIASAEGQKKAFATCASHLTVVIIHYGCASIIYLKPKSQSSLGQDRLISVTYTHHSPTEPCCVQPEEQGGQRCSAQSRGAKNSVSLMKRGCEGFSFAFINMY
In short: as §1

OR10J5 (Homo sapiens) = target: T5, OR10J5 (Homo sapiens) (UniProt Q8NHC4)
T5 sequence (whole entry): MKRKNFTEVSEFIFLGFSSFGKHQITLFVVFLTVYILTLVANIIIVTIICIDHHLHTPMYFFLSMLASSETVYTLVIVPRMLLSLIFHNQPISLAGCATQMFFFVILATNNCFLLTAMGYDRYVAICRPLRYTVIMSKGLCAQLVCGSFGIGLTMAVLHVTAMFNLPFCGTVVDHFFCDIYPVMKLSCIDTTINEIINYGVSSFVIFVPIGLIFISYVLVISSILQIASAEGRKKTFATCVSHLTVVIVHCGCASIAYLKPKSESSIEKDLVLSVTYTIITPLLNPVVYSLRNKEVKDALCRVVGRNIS
In short: as §1

OR10K1 (Homo sapiens) = target: T6, OR10K1 (Homo sapiens) (UniProt Q8NGX5)
T6 sequence (whole entry): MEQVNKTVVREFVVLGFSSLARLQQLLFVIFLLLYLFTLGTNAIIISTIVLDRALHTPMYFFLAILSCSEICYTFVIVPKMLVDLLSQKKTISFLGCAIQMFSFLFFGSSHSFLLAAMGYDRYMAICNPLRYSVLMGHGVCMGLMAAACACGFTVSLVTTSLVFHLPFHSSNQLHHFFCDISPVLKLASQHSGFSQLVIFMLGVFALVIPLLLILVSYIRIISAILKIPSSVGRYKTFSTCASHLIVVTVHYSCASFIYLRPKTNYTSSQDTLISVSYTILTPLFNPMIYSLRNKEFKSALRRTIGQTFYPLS
In short: as §1

OR10K2 (Homo sapiens) = target: T7, OR10K2 (Homo sapiens) (UniProt Q6IF99)
T7 sequence (whole entry): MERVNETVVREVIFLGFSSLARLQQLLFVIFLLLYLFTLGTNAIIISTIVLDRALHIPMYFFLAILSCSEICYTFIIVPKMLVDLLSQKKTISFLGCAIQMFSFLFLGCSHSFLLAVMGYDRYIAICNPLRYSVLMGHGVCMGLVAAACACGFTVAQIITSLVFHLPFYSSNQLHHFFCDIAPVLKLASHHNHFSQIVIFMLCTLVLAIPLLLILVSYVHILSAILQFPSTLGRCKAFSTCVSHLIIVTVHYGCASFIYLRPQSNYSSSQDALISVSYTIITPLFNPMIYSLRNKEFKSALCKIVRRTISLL
In short: as §1

OR10P1 (Homo sapiens) = target: T8, OR10P1 (Homo sapiens) (UniProt Q8NGE3)
T8 sequence (whole entry): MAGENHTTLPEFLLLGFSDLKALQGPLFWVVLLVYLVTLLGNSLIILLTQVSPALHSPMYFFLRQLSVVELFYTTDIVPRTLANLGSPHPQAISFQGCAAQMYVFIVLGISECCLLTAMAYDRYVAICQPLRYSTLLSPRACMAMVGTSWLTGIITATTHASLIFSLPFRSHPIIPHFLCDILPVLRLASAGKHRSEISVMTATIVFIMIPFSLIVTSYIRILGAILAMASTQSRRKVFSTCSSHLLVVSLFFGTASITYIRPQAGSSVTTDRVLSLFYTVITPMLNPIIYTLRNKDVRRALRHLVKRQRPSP
In short: as §1

OR10Q1 (Homo sapiens) = target: T9, OR10Q1 (Homo sapiens) (UniProt Q8NGQ4)
T9 sequence (whole entry): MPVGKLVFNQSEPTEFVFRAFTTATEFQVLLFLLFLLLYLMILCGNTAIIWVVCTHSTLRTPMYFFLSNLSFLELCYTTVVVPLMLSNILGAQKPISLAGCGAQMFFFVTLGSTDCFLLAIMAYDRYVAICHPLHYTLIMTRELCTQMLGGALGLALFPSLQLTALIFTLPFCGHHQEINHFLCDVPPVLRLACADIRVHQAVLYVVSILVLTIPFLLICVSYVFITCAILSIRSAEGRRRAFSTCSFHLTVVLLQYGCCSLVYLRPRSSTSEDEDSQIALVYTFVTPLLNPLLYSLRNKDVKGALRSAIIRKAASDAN
In short: as §1

Measured: odorant receptor agonist call

CCC(S)C(C)CO (centres undefined)
inactive: OR10H4 (Homo sapiens) | OR10H5 (Homo sapiens) | OR10J1 (Homo sapiens) | OR10J3 (Homo sapiens) | OR10J5 (Homo sapiens) | OR10K1 (Homo sapiens) | OR10K2 (Homo sapiens) | OR10P1 (Homo sapiens) | OR10Q1 (Homo sapiens)
